Measurements from ChEMBL document CHEMBL4028818, “Tricyclic 4,4-dimethyl-3,4-dihydrochromeno[3,4-d]imidazole derivatives as microsomal prostaglandin E2 synthase-1 (mPGES-1) inhibitors: SAR and in vivo efficacy in hyperalgesia pain model” (Bioorg Med Chem Lett, 2017).

Columns and labels:
Cavia porcellus = assay: Analgesic activity in Dunkin Hartley guinea pig hyperalgesia pain model assessed as inhibition of LPS-induced thermal hyperalgesia at 100 mg/kg, po qd administered 4 hrs prior to LPS stimulation measured after 4.5 hrs by plantar test relative to control; assay type: functional
Outline: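 LPS was injected into the guinea pig plantar to induce thermal hyperalgesia, and compound was given orally. Response is expressed as % hyperalgesia, with a saline-injected naive group as 0% and the vehicle-treated LPS group as 100%. Values are mean ± SEM, n = 8 per dose group.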

[1] = Plasma concentration in Dunkin Hartley guinea pig model of LPS-induced thermal hyperalgesia pain at 100 mg/kg, po qd measured 7 hrs post dose by LC/MS/MS analysis; assay type: ADME, organism-based, Cavia porcellus
Outline: (§1)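 In the guinea pig LPS thermal hyperalgesia model, plasma and CSF drug levels were measured at the pharmacodynamic time point after oral dosing. Concentrations are means of n = 8 animals per dose group.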

[2] = AUC (0 to 24 hrs) in Guinea pig at 100 mg/kg, po; assay type: ADME, organism-based, Cavia porcellus; set-up: time < 24 hr, dose 100 mg/kg, route oral; details: in vivo
Outline: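 Single oral dose given to guinea pigs as a 0.5% methylcellulose suspension. Values are mean ± SD, n = 3.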

[3] = Plasma concentration in Dunkin Hartley guinea pig model of LPS-induced thermal hyperalgesia pain at 200 mg/kg, po qd measured 7 hrs post dose by LC/MS/MS analysis; assay type: ADME, organism-based, Cavia porcellus; outline: as §1
[4] = Drug uptake in CSF of Dunkin Hartley guinea pig model of LPS-induced thermal hyperalgesia pain at 200 mg/kg, po qd measured 7 hrs post dose by LC/MS/MS analysis; assay type: ADME, organism-based, Cavia porcellus, Cerebrospinal fluid; details: read-out: Drug uptake; outline: as §1

| concentration at 7 h [1] [µM] | AUC(0-t) at 24 h [2] [ng·h/mL] | concentration at 7 h [3] [µM] | concentration at 7 h [4] [nM] | SMILES | inhibition in vivo at 100 mg/kg (Cavia porcellus) [%] |
| --- | --- | --- | --- | --- | --- |
| 13.8 |  |  |  | CC1(C)Oc2cc(C#Cc3cc(Cl)ccc3F)ccc2-c2[nH]c(-c3c(F)cccc3Cl)nc21 | 26 |
|  | 13400 | 7.5 to 7.54 | 9.22 | CC1(C)Oc2cc(-c3cccc(OC(F)(F)F)c3)ccc2-c2[nH]c(-c3c(F)cccc3Cl)nc21 |  |
